# The list is not random: actives were taken first. Their share in the collection is about 1.7%.
# RanGTP-Imp inh = inhibitors of RanGTP-importin-beta interaction, primary screen, biochemical, FRET, CFP-Ran, YFP-importin-beta, homogeneous; 300,000 compounds, 1.1% hits; cell-free CFP-Ran/YFP-importin-beta FRET ratio; AID 2216; inhibition, % (test concentration not listed);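 active = more than half of the replicate wells show a fall in the fluorescence ratio signal beyond about 16%, limit read from the data, passing the limit was not always enough; inconclusive = exactly half of the replicate wells pass the set limit; inactive = fewer than half of replicates pass the limit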;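 note: 0% = DMSO wells and 100% = Ran loaded with GDP instead of GTP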
# Hck Nef HTS = human Hck-Nef kinase inhibition; P08631; Recombinant Hck-YEEI plus Nef, Z-Lyte FRET kinase assay; inhibition, % at 20 µM; 220,000 compounds, 0.68% hits;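 active = Hck-Nef kinase inhibition above about 50%, limit read from the data; inactive = inhibition below that limit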;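 note: 0% = DMSO with Hck plus Nef and 100% = Hck alone without Nef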
# Target sequence (P08631 whole entry, looked up): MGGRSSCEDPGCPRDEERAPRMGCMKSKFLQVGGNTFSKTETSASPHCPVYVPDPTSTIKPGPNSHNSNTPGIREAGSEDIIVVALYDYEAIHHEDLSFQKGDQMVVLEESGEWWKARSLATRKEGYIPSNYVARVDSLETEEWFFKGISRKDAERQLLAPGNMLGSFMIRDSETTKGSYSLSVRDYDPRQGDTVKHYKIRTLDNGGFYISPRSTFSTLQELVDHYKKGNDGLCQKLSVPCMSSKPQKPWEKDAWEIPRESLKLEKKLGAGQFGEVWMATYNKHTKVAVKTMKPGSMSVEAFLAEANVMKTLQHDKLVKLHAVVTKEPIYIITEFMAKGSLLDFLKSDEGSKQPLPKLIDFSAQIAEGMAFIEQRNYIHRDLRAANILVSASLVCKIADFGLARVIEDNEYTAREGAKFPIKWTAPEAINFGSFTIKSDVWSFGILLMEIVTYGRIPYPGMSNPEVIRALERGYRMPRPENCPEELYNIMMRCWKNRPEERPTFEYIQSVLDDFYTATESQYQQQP
# Runt-SMMHC FRET = Runt domain-CBFb-SMMHC interaction inhibition; Q01196+Q13951; Cerulean-Runt/Venus-CBFb-SMMHC FRET ratio 530/480, 1 h; inhibition, % at 20 µM; 220,000 compounds, 0.74% hits; AID 1434;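 active = mean inhibition across duplicate retests at 20 µM reaching about 50%, limit read from the data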;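 note: 0% = DMSO wells and 100% = wells with excess untagged CBFb-SMMHC; inhibitors lower the FRET ratio by blocking Runt binding to CBFb-SMMHC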
# Runt-CBFb FRET = Runt domain-CBFb interaction inhibition; Cerulean-Runt/Venus-CBFb FRET ratio 530/480, 1 h; inhibition, % at 20 µM; 220,000 compounds, 0.46% hits; AID 1496;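 active = inhibition over about 50% at 20 µM in the single-dose screen, limit read from the data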;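 note: 0% = DMSO wells and 100% = excess unlabeled CBFb competitor control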
#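 Assay system: Cerulean-Runt domain fusion protein, energy donor; Signal: fluorescence energy transfer, 422 nm excitation, 530/480 nm emission; Timing: 1 h compound exposure, room temperature; Control set: unlabeled CBFb; Medium: Tris buffer pH 7.5 with salts and BSA; Compound: single test concentration of 20 µM, 1% DMSO final; Probe or stimulus: Venus-CBFb 100 nM.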
# Runt-CBFb TRFRET = inhibitors of human RUNX1 Runt domain binding to CBFb; shares compounds with Runt-CBFb FRET; TR-FRET RUNX1 Runt domain-CBFb binding; inhibition, % at 20 µM; 480 compounds, 20% hits; AID 1502; in the data active = inhibition above about 40%
# * = called active by the depositor; u = inconclusive; x = not tested or not shown.
SMILES,RanGTP-Imp inh,Hck Nef HTS,Runt-SMMHC FRET,Runt-CBFb FRET,Runt-CBFb TRFRET
O=C1C2C3C=CC(CO)(O3)C2C(=O)N1c1ccccc1-c1ccccc1 (centres undefined),x,5.4,67.8*,61.4*,70.5*
O=C(COC(=O)/C=C/c1ccccc1)NNC(=O)c1ccc([N+](=O)[O-])cc1,-4.3,x,x,x,x
O=C(N/N=C/c1ccc(-c2cccc([N+](=O)[O-])c2)o1)c1cccs1,5.6,30.8,0.1,2.0,x
COc1ccc(S(=O)(=O)N(C(C)=O)c2ccc3oc(=O)sc3c2)cc1,-0.3,-0.1,58.2*,67.0*,16.4
CN(C)C(=O)COc1ccc2ccc(=O)oc2c1,-2.3,2.0,0.1,0.3,x
COc1ccc(C2CC(=O)N3CN(c4ccc(C)c(Cl)c4)CSC3=C2C#N)cc1OC (centres undefined),-1.1,0.1,100.4*,59.0*,-24.0
CNCc1ccccc1Sc1cc(O)ccc1O,x,2.3,43.7,51.5*,-2.2
COC(=O)NNC(=S)NCc1ccccc1,-1.3,4.9,0.7,0.8,x
CCOCCCn1c(=N)c(C(=O)NCc2ccc3c(c2)OCO3)cc2c(=O)n3ccccc3nc21,28.8*,6.9,125.3*,51.4*,25.2
CCOC(=O)c1c(/N=C/N(C)C)sc(/C=N/Nc2ccccc2)c1-c1ccc(Cl)cc1,-38.7,5.7,119.1*,58.3*,-11.6
CCC(C)NC(=S)NNC(=O)c1ccc(C(C)(C)C)cc1 (centres undefined),0.0,0.7,3.1,-0.3,x
CCOC(=O)c1sc(Nc2nc3c(F)cccc3s2)cc1C,10.1,28.8,148.1*,97.9*,-3.9
CC(=O)Nc1cccc(/C(C)=N/N2C(C)CCCC2C)c1 (centres undefined),-0.6,x,x,x,x
COCCCNC(=S)NCCCNc1nc2cc3c(cc2cc1C#N)OCO3,53.1*,33.2,140.5*,78.1*,26.9
O=C(CNc1n[nH]c(=O)[nH]c1=O)N/N=C/c1ccccc1,1.0,15.2,1.2,-2.8,x
COc1ccc2nc(NC(=O)c3sc4nc(C)cc(C)c4c3N)sc2c1,6.5,11.7,31.2,64.8*,12.8
Cc1cc(NCCN2CCOCC2)n2c(nc3ccccc32)c1C#N,5.3,25.3,30.6,12.4,x
CC(C)Cc1csc(NC(=O)c2ccccc2Cl)c1C(=O)O,-4.1,0.7,-8.7,105.1*,3.3
COc1ccc(C2C3=C(CCCC3=O)Nc3ccc4ncccc4c32)cc1OC (centres undefined),2.4,14.3,7.3,1.6,x
Cc1cccc(NC(=O)C2CCCN(S(=O)(=O)c3cccs3)C2)c1C (centres undefined),-0.4,x,x,x,x
N#C/C(=N\Nc1ccccc1[N+](=O)[O-])C(=N)N1CCCCC1,x,-0.5,-1.4,-1.9,x
O=C1OC(c2cccs2)=N/C1=C/c1ccc(-c2cccc(C(=O)O)c2)o1,x,115.8*,16.3,14.4,x
CCOc1ccccc1NC(=O)CCn1cccc1,x,5.5,-2.6,-0.9,x
COC(=O)c1cc(NC(=O)c2cccs2)ccc1N1CCOCC1,0.6,15.7,x,x,x
O=C(CSc1ncnc2ccccc12)c1ccco1,u,31.8,115.8*,59.0*,41.9*
SMILES,RanGTP-Imp inh,Hck Nef HTS,Runt-SMMHC FRET,Runt-CBFb FRET,Runt-CBFb TRFRET
Cc1ccc(OCc2cc(C(=O)N3CCN(CC(=O)NC(C)C)CC3)no2)cn1,-1.1,x,x,x,x
Cc1cc(C)nc(Sc2nc(Cl)nc(N(c3ccccc3)c3ccccc3)n2)n1,-0.2,0.4,53.2,58.8*,17.6
Cc1ncc(CO)c(/C=N/NC(=O)c2cc(O)c(O)c(O)c2)c1O,7.8,-28.7,50.9*,57.3*,65.6*
CCCn1c2ccccc2c2cnn(CC(=O)NCCN(CC)CC)c(=O)c21,0.3,x,x,x,x
N#C/C(=C\c1c(N2CCCCCC2)nc2ccccn2c1=O)C(=O)NCc1ccco1,5.7,-2.7,-2.9,75.4*,22.5
O=C(O)c1ccc(/C=C2\SC(=Nc3ccccc3)N(c3ccccc3)C2=O)cc1,6.3,22.4,-1.9,-1.9,x
CC(C)S(=O)(=O)C1=NSC2=NC(=O)/C(=C\c3ccc(-c4cccc(C(=O)O)c4)o3)C(=N)N21,x,30.0,65.5,59.6*,21.2
CCOC(=O)c1c(NC(=O)C(C)Sc2cn(C)c3ccccc23)sc2c1CCC2 (centres undefined),3.7,-10.7,1.0,-1.7,x
O=C(O)Cc1ccc(NC(=S)Nc2ccc(Br)cc2Cl)cc1,2.4,23.4,2.4,4.9,x
O=C(O)c1cccc(S(=O)(=O)Nc2ccc3oc(=O)sc3c2)c1,-0.2,-0.7,67.8*,64.8*,20.9
Nc1nc2ccc(S(=O)(=O)N3CCCCC3)cc2s1,-4.6,-1.3,55.6,56.5*,6.4
COc1ccccc1NS(=O)(=O)c1cc(NC(=O)c2cccs2)ccc1N1CCCC1,-1.9,7.5,27.7,50.0*,7.3
O=c1c2ccccc2sn1-c1nccs1,7.8,-26.5,79.5*,50.1*,-7.8
CCNC(=O)N1C(CC(=O)OCC)C(=O)NC2CCCCC21 (centres undefined),2.0,0.3,3.4,-0.1,x
CC(C)N1CC=C2C(C#N)=C(N)C(C#N)(C#N)[C@H](c3ccoc3)[C@H]2C1,55.4*,19.5,60.4*,49.1,x
O=C(O)c1ccc(-n2cc(C(=O)c3ccccc3O)cn2)cc1,3.9,x,x,x,x
CC(=O)Nc1ccc(S(=O)(=O)N2CCN(c3cc(C(F)(F)F)ccn3)CC2)cc1,2.4,10.3,-3.2,56.2*,75.5*
O=C(COc1ccc([N+](=O)[O-])cc1)NCC(c1cccs1)N1CCOCC1 (centres undefined),2.4,x,x,x,x
O=c1oc2c(-c3cccc(F)c3)cc(O)cc2s1,-1.2,28.4,9.0,58.2*,22.9
Cc1cc(=O)oc2c(CN3CCN(CCO)CC3)c(O)ccc12,-0.1,x,x,x,x
N#Cc1cccc(NC(=O)Cn2cnc(S(=O)(=O)N3CCCCC3)c2)c1,-0.6,x,x,x,x
N#C/C(=C\c1ccc(-c2ccc(C(=O)O)cc2)o1)C(=O)Nc1ccc(F)cc1,-24.6,x,x,x,x
CCn1c(C)c(C(C)=O)c(N2CCN(c3ccccn3)CC2)nc1=S,45.3*,-8.4,99.9*,51.8*,-4.2
CCCCn1c(N)c(NCC(C)C)c(=O)[nH]c1=O,3.0,1.9,6.2,3.2,x
Clc1ccc(-c2nc3ccncc3[nH]2)cc1,u,4.6,19.5,59.2*,-9.6
COc1ccc(CCNC(=O)C2CCN(S(=O)(=O)c3cccc4nsnc34)CC2)cc1OC,4.8,0.5,-1.9,81.0*,-6.1
Cc1cc(C)nc(SCNC(=O)c2ccccc2)n1,-6.3,8.5,17.9,68.7*,-14.2
CCOc1ccc(-n2c(N)c(-c3nc4ccccc4n3C)c3nc4ccccc4nc32)cc1,0.9,1.6,-125.6,-37.1,x
Cc1ccc(N(CC(=O)N2CCN(C3CCCCC3)CC2)S(=O)(=O)c2cccnc2)cc1,x,10.4,-4.3,-0.1,x
Oc1ccc(/C=N/N=C(c2ccccc2)c2ccccc2)c(O)c1O,x,-1.1,46.5,56.7*,62.8*
